Measurements reported in ChEMBL document CHEMBL1157505, “Design and in vitro characterization of highly sst2-selective somatostatin antagonists suitable for radiotargeting” (J Med Chem, 2008).
pIC50: −log10 of the molar value. Active and inactive are the calls of the source. No cut-off for these calls is given here.

What was measured:
[1] = target: Somatostatin receptor type 5 (Homo sapiens, UniProt P35346); assay: Displacement of [125I][LTT]SRIF28 from human cloned sst5 receptor by autoradiography
[2] = target: Somatostatin receptor type 1 (Homo sapiens, UniProt P30872); assay: Displacement of [125I][LTT]SRIF28 from human cloned sst1 receptor by autoradiography
[3] = target: Somatostatin receptor type 4 (Homo sapiens, UniProt P31391); assay: Displacement of [125I][LTT]SRIF28 from human cloned sst4 receptor by autoradiography
[4] = target: Somatostatin receptor type 3 (Homo sapiens, UniProt P32745); assay: Displacement of [125I][LTT]SRIF28 from human cloned sst3 receptor by autoradiography
[5] = target: T1, Somatostatin receptor type 2 (Homo sapiens, UniProt P30874); assay: Displacement of [125I][LTT]SRIF28 from human cloned sst2 receptor by autoradiography
[6] = target: T1, Somatostatin receptor type 2; assay: Antagonist activity at T7 epitope tagged human cloned sst2 receptor expressed in HEK293 cells assessed as inhibition of [Tyr3]octreotide-induced receptor internalization upto 10 uM; format: functional, cell-based
Summary of the method: (§1)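 Surface T7-tagged sst2 on HEK-sst2 cells labelled with anti-T7 antibody 2 h RT in DMEM-LH, then cells exposed 30 min at 37 °C to analogue (alone up to 10 μM or with [Tyr3]-octreotide), fixed in 3% paraformaldehyde, probed with HRP anti-mouse IgG, ABTS read at OD405; surface receptor as % of untreated; mean ± SEM, three experiments in duplicate.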

[7] = target: T1, Somatostatin receptor type 2; assay: Antagonist activity at T7 epitope tagged human cloned sst2 receptor expressed in HEK293 cells assessed as inhibition of [Tyr3]octreotide-induced receptor internalization upto 10 uM by immunofluorescence-based assay; format: functional, cell-based
Summary of the method: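 Immunofluorescence microscopy with sst2-specific antibody R2-88 on HEK-sst2 cells treated 30 min with vehicle, 100 nM [Tyr3]-octreotide, 100 nM [Tyr3]-octreotide plus 100-fold excess (10 μM) analogue, or analogue alone at 10 μM; internalization scored as punctate perinuclear staining.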

[8] = target: T1, Somatostatin receptor type 2; assay: Antagonist activity at T7 epitope tagged human cloned sst2 expressed in HEK293 cells assessed as [Tyr3]octreotide-induced intracellular calcium release upto 10 uM; format: functional, cell-based
Summary of the method: (§2)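 HEK-sst2 cells seeded on poly-D-lysine, cultured 1 day, loaded with Fluo-4NW dye (assay buffer HBSS/20 mM HEPES, 2.5 mM probenecid) 30 min 37 °C plus 30 min RT. Analogues alone up to 10 μM, or [Tyr3]-octreotide with 100-fold excess analogue; fluorescence (ex 485/em 520 nm) recorded 60 s at RT; percentage of ionomycin (25 μM) maximum over baseline; ≥3 experiments in triplicate.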

[9] = target: T1, Somatostatin receptor type 2; assay: Antagonist activity at T7 epitope tagged human cloned sst2 expressed in HEK293 cells assessed as intracellular calcium release upto 10 uM; format: functional, cell-based; summary of the method: as §2
[10] = target: T1, Somatostatin receptor type 2; assay: Antagonist activity at T7 epitope tagged human cloned sst2 receptor expressed in HEK293 cells assessed as inhibition of receptor internalization upto 10 uM by ELISA; format: functional, cell-based; summary of the method: as §1

Chain of Somatostatin receptor type 4 (P31391 whole entry): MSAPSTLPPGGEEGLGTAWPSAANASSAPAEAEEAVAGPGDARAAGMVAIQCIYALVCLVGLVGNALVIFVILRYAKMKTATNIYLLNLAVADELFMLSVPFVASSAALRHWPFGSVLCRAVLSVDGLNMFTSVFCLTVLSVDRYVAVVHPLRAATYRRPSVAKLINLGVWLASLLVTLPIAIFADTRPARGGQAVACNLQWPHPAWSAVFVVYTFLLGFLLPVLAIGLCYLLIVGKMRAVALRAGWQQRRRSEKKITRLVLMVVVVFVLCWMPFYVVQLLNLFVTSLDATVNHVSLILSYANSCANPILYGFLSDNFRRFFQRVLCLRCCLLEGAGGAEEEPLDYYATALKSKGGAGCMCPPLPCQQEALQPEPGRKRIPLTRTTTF
T1 sequence (P30874 whole entry): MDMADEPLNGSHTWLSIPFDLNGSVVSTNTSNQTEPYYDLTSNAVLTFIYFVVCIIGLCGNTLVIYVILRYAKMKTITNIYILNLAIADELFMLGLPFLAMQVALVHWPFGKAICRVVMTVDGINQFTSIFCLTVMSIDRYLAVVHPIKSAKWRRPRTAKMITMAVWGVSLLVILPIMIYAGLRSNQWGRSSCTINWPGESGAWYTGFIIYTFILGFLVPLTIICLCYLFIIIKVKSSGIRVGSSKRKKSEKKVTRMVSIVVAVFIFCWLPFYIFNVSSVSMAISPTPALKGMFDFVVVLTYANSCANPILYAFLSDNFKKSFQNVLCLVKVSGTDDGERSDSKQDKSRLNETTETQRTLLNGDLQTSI
Chain of Somatostatin receptor type 3 (P32745 whole entry): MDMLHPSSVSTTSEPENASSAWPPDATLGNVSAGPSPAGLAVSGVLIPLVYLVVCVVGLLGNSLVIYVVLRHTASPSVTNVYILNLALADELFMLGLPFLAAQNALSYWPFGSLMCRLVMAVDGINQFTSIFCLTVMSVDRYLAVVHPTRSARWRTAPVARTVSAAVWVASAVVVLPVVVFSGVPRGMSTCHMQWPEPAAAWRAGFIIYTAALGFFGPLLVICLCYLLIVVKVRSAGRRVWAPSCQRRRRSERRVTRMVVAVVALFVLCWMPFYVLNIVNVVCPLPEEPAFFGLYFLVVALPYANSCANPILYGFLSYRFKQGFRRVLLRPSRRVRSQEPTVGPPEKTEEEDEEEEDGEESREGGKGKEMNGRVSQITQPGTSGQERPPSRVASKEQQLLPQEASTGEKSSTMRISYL
Chain of Somatostatin receptor type 5 (P35346 whole entry): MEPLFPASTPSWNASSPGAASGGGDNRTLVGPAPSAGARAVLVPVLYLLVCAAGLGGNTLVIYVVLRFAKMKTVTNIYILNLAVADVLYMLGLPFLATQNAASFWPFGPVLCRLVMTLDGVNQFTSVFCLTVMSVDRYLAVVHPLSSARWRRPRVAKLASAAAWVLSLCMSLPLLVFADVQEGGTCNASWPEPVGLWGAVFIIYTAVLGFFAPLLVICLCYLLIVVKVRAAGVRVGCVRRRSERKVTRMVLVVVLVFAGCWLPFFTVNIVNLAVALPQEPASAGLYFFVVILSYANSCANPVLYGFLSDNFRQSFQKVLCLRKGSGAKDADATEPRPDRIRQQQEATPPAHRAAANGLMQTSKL
Chain of Somatostatin receptor type 1 (P30872 whole entry): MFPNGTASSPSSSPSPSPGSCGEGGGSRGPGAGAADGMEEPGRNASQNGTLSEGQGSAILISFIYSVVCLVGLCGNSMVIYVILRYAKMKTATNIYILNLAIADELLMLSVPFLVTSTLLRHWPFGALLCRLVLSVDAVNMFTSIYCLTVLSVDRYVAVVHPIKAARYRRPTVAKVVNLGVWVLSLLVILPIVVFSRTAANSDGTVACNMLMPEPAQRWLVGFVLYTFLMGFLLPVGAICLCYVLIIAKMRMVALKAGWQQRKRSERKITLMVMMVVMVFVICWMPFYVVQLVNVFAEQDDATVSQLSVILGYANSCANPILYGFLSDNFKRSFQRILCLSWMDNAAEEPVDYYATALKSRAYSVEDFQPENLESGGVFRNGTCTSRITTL

| pIC50 [1] | pIC50 [2] | pIC50 [3] | pIC50 [4] | pIC50 [5] | Activity [6] | Activity [7] | Activity [8] | Activity [9] | Activity [10] | Compound |
| --- | --- | --- | --- | --- | --- | --- | --- | --- | --- | --- |
| < 6.00 | < 6.00 | < 6.00 | < 6.00 | 8.77 |  |  |  |  |  | C[C@@H](O)[C@@H]1NC(=O)[C@H](CCCCN)NC(=O)[C@@H](Cc2ccc(NC(N)=O)cc2)NC(=O)[C@H](Cc2ccc(NC(=O)[C@@H]3CC(=O)NC(=O)N3)cc2)NC(=O)[C@H](NC(=O)[C@H](Cc2ccc(Cl)cc2)NC(=O)CN2CCN(CC(=O)O)CCN(CC(=O)O)CCN(CC(=O)O)CC2)CSSC[C@@H](C(=O)N[C@@H](Cc2ccc3ccccc3c2)C(N)=O)NC1=O |
|  |  |  |  |  | Active | Active | Active | inactive |  | C[C@@H](O)[C@@H]1NC(=O)[C@H](CCCCN)NC(=O)[C@@H](Cc2ccc(NC(N)=O)cc2)NC(=O)[C@H](Cc2ccc(NC(=O)[C@@H]3CC(=O)NC(=O)N3)cc2)NC(=O)[C@H](NC(=O)[C@@H](Cc2ccc(Cl)cc2)NC(=O)CN2CCN(CC(=O)O)CCN(CC(=O)O)CCN(CC(=O)O)CC2)CSSC[C@@H](C(=O)N[C@H](Cc2ccc(O)cc2)C(N)=O)NC1=O |
| < 6.00 | < 6.00 | 6.34 | < 6.00 | 8.92 |  |  |  |  |  | C[C@@H](O)[C@@H]1NC(=O)[C@H](CCCCN)NC(=O)[C@@H](Cc2c[nH]c3ccccc23)NC(=O)[C@H](Cc2ccc(O)c(I)c2)NC(=O)[C@H](NC(=O)[C@H](Cc2ccc([N+](=O)[O-])cc2)NC(=O)CN2CCN(CC(=O)O)CCN(CC(=O)O)CCN(CC(=O)O)CC2)CSSC[C@@H](C(=O)N[C@H](Cc2ccc(O)cc2)C(N)=O)NC1=O |
| < 6.00 | < 6.00 | < 6.00 | 7.08 | 8.62 |  |  |  |  |  | C[C@@H](O)[C@@H]1NC(=O)[C@H](CCCCN)NC(=O)[C@@H](Cc2ccc(NC(N)=O)cc2)NC(=O)[C@H](Cc2ccc(NC(=O)[C@@H]3CC(=O)NC(=O)N3)cc2)NC(=O)[C@H](NC(=O)[C@@H](N)Cc2ccc(Cl)cc2)CSSC[C@@H](C(=O)N[C@@H](Cc2ccc3ccccc3c2)C(N)=O)NC1=O |
| 6.05 | < 6.00 | 6.14 | 7.06 | 7.40 |  |  |  |  |  | C[C@@H](O)[C@@H]1NC(=O)[C@H](CCCCN)NC(=O)[C@@H](Cc2c[nH]c3ccccc23)NC(=O)[C@H](Cc2ccc(NC(N)=O)cc2)NC(=O)[C@H](NC(=O)[C@H](Cc2ccc(Cl)cc2)NC(=O)CCOCCOCCOCCNC(=O)CN2CCN(CC(=O)O)CCN(CC(=O)O)CCN(CC(=O)O)CC2)CSSC[C@@H](C(=O)N[C@@H](Cc2ccc3ccccc3c2)C(N)=O)NC1=O |
|  |  |  |  |  | Active | Active | Active | inactive |  | C[C@@H](O)[C@@H]1NC(=O)[C@H](CCCCN)NC(=O)[C@@H](Cc2ccc(NC(N)=O)cc2)NC(=O)[C@H](Cc2ccc(O)cc2)NC(=O)[C@H](NC(=O)[C@@H](Cc2ccc([N+](=O)[O-])cc2)NC(=O)CN2CCN(CC(=O)O)CCN(CC(=O)O)CCN(CC(=O)O)CC2)CSSC[C@@H](C(=O)N[C@H](Cc2ccc(O)cc2)C(N)=O)NC1=O |
|  |  |  |  |  | Active | Active | Active | inactive | inactive | C[C@@H](O)[C@@H]1NC(=O)[C@H](CCCCN)NC(=O)[C@@H](Cc2c[nH]c3ccccc23)NC(=O)[C@H](Cc2ccc(O)c(I)c2)NC(=O)[C@H](NC(=O)[C@@H](Cc2ccc([N+](=O)[O-])cc2)NC(=O)CN2CCN(CC(=O)O)CCN(CC(=O)O)CCN(CC(=O)O)CC2)CSSC[C@@H](C(=O)N[C@H](Cc2ccc(O)cc2)C(N)=O)NC1=O |
| < 6.00 | < 6.00 | < 6.00 | 6.35 | 8.57 |  |  |  |  |  | C[C@@H](O)[C@@H]1NC(=O)[C@H](CCCCN)NC(=O)[C@@H](Cc2ccc(NC(N)=O)cc2)NC(=O)[C@H](Cc2ccc(NC(=O)[C@@H]3CC(=O)NC(=O)N3)cc2)NC(=O)[C@H](NC(=O)[C@@H](N)Cc2ccc([N+](=O)[O-])cc2)CSSC[C@@H](C(=O)N[C@@H](Cc2ccc3ccccc3c2)C(N)=O)NC1=O |
